Measurements of several laboratories.
Lines come from different studies, so protocols differ.
Target: Dual specificity tyrosine-phosphorylation-regulated kinase 2 (DYRK2, Homo sapiens, UniProt Q92630)
One construct used (Q92630 1-601): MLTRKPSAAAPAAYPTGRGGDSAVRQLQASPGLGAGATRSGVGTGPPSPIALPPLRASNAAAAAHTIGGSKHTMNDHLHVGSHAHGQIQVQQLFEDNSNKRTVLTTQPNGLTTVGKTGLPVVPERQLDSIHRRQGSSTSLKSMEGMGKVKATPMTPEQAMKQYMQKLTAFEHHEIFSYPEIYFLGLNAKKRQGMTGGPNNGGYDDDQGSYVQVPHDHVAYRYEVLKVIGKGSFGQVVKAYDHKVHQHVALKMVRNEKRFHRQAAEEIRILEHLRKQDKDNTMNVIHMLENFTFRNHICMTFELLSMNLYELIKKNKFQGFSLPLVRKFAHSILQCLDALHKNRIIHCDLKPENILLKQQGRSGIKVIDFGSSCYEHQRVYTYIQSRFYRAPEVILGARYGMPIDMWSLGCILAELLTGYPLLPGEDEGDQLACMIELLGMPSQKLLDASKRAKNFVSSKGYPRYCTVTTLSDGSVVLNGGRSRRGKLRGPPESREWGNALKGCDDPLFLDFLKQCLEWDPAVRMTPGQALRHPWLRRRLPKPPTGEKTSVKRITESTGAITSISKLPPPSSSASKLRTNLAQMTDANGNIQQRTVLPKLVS

| SMILES | assay | setting | measurement | value |
| --- | --- | --- | --- | --- |
| FC(F)(F)Oc1cccc(-c2cnc3ccc(-c4ccncc4)nn23)c1 | enzyme activity, inhibitor, radiometric | 1 µM | activity vs control | 52% |
| Cn1cncc1C1=CN(c2ncnc3[nH]cnc23)CCS1 | enzyme activity, inhibitor, radiometric | 50 nM | inhibition | 20.6% |
| O=C(O)c1ccc2c(c1)nc(Nc1ccc(Cl)cc1)c1ncncc12 | enzyme activity, inhibitor, radiometric | 1 µM | remaining activity | 33% |
| CC/C(=N\NC(=O)NCc1cccc(O)c1)c1ccc(O)c(C)c1O | enzyme activity, inhibitor | 0.1 µM | inhibition | -0.2% |
| Cc1cc(NC(=O)c2cccc(S(F)(F)(F)(F)F)c2)cc(-n2ccn3nc(-c4cccnc4)cc23)c1 | cell-free assay, competition with immobilised ligand | 1 µM | remaining binding | 100% |
| N#Cc1cccc(Nc2nc3cc(C(=O)O)ccc3c3cncnc23)c1 | enzyme activity, inhibitor, radiometric | 1 µM | remaining activity | 55% |
| Cc1cc(C)c(-n2ccn3nc(-c4cccnc4)cc23)cc1NC(=O)c1cc(C#N)cc(S(F)(F)(F)(F)F)c1 | cell-free assay, competition with immobilised ligand | 0.1 µM | remaining binding | 82.5% |
| CNC(=O)c1cc(Oc2ccc(NC(=O)Nc3ccc(Cl)c(C(F)(F)F)c3)cc2)ccn1 | enzyme activity, inhibitor | 0.3 µM | inhibition | -3% |
| NS(=O)(=O)c1cc(NC(=O)C2(c3ccccc3Cl)CC2)ccc1Oc1cccc(Cl)c1 | cell-free assay, competition with immobilised ligand | 1 µM | remaining binding | 81% |
| COc1ccc(COc2ccc(Cc3cnc(N)nc3N)cc2OC)cc1 | cell-free assay | 0.5 µM | remaining signal | 105% |
| O=C(O)c1ccc2c(c1)nc(NCCc1ccccc1)c1ncncc12 | enzyme activity, inhibitor, radiometric | 1 µM | remaining activity | 45% |
| O=C(Nc1cccnn1)N1CC(C/C=C/c2cncc(Oc3ccc(C(F)(F)F)cn3)n2)C1 | cell-free assay, competition with immobilised ligand | 1 µM | remaining binding | 81% |
| Nc1ncnc2occ(-c3ccc(NC(=O)Nc4cc(C(F)(F)F)ccc4F)cc3)c12 | cell-free assay, inhibitor | 20 µM | remaining signal | 19% |
| O=C(O)[C@H]1[C@H](Cn2nnc3ccccc3c2=O)CC[C@@H]1C(=O)c1ccc(OCCC2CCOCC2)cc1 | cell-free assay, competition with immobilised ligand | 1 µM | remaining binding | 93% |
| O=C(O)c1ccc2c(c1)nc(NCCc1cccc(F)c1)c1ncncc12 | enzyme activity, inhibitor, radiometric | 1 µM | remaining activity | 52% |
| Cc1cc(NC(=O)c2cccc3cc(-c4cccc5[nH]nc(N)c45)ccc23)ccc1F | enzyme activity, inhibitor | 0.1 µM | activity vs control | 98% |
| Cc1ccc(Nc2nccc(N(C)c3ccc4c(C)n(C)nc4c3)n2)cc1S(N)(=O)=O | enzyme activity, inhibitor | 10 µM | inhibition | -3% |
| Cc1ccc(NC(=O)c2ccc(CN3CCN(C)CC3)cc2)cc1Nc1nc(-c2cccnc2)cs1 | cell-free assay | 0.5 µM | remaining signal | 109% |
| O=C(O)c1ccc2c(c1)nc(Nc1ccc(F)c(Cl)c1)c1ncncc12 | enzyme activity, inhibitor, radiometric | 1 µM | remaining activity | 41% |
| Cc1c(C(=O)O)cc(-c2ccc(C3CCNCC3)cc2)c2ccc(-c3ccc(C(F)(F)F)cc3)cc12 | binding, competition with immobilised ligand | 1 µM | remaining binding | 100% |
| O=C(O)c1ccc2c(c1)nc(NCCc1cccc(Cl)c1)c1ccncc12 | enzyme activity, inhibitor, radiometric | 1 µM | remaining activity | 29% |
| CN(C)CC#Cc1ccc(OCCCc2sc(N3CCc4cccc(C(=O)Nc5nc6ccccc6s5)c4C3)nc2C(=O)O)c(F)c1 | cell-free assay, competition with immobilised ligand | 1 µM | remaining binding | 100% |
| O=C(O)c1ccc2c(c1)nc(Nc1ccc(F)c(Cl)c1)c1ccncc12 | enzyme activity, inhibitor, radiometric | 1 µM | remaining activity | 5% |
| CS(=O)(=O)CCNCc1ccc(-c2ccc3ncnc(Nc4ccc(OCc5cccc(F)c5)c(Cl)c4)c3c2)o1 | cell-free assay | 0.5 µM | remaining signal | 102% |
| CCCS(=O)(=O)Nc1ccc(F)c(C(=O)c2c[nH]c3ncc(-c4ccc(Cl)cc4)cc23)c1F | enzyme activity, inhibitor | 1 µM | inhibition | < 10% |
| CCN(CC)CCNC(=O)c1c(C)[nH]c(/C=C2\C(=O)Nc3ccc(F)cc32)c1C | enzyme activity, inhibitor | 10 µM | inhibition | 36% |
| O=C(N1CCS(=O)(=O)CC1)N1C[C@H](c2ccc(OC(F)(F)F)cc2)C[C@H](c2nc(C3CC3)no2)C1 | cell-free assay, competition with immobilised ligand | 1 µM | remaining binding | 100% |
| COc1cccc(CCNc2nc3cc(C(=O)O)ccc3c3cncnc23)c1 | enzyme activity, inhibitor, radiometric | 1 µM | remaining activity | 59% |
